According to ChEMBL document CHEMBL2407055, “4-Substituted 2-Hydroxyisoquinoline-1,3(2H,4H)-diones as a Novel Class of HIV-1 Integrase Inhibitors” (ACS Med Chem Lett, 2013):
≈ marks a conversion by molar mass, not a printed value.

Tests used:
[1] = biological target: T1, Human immunodeficiency virus type 1 integrase (Human immunodeficiency virus 1, UniProt Q7ZJM1); assay: Inhibition of HIV1 integrase overall inhibition using 5'-digoxigenin-labeled 5'-GACCCTTTTAGTCAGTGTGGAAAATCTCTAGCAGT-3' as substrate after 1 hr by ELISA
T1 sequence (Q7ZJM1 whole entry): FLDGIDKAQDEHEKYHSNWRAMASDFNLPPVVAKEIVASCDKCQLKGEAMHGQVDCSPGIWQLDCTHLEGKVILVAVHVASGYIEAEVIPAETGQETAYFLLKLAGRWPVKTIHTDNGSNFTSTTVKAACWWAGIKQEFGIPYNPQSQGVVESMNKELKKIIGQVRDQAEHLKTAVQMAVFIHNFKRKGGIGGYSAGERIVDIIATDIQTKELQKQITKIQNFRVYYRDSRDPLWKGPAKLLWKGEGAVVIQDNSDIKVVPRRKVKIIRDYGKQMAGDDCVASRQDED

[2] = Therapeutic index, ratio of CC50 for human MT4 cells to EC50 for HIV1 3B; format: cell-based; conditions: read-out: Ratio CC50/EC50
Summary of the method: (§1)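 Anti-HIV-1 activity was measured in MT-4 cells. EC50 is the concentration that cuts HIV-1-induced cytopathic effect by 50%. CC50 is the concentration that lowers MT-4 cell viability by 50%. The therapeutic index is CC50/EC50.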

[3] = biological target: T1, Human immunodeficiency virus type 1 integrase; assay: Inhibition of strand transfer activity of HIV1 integrase using pre-cleaved oligonucleotide as substrate after 1 hr by ELISA
[4] = Protein binding in human plasma; format: ADME, cell-free; conditions: read-out: PPB
[5] = system: Human immunodeficiency virus 1; assay: Antiviral activity against HIV1 3B infected in human MT4 cells assessed as inhibition of virus-induced cytopathic effect by MTT assay; format: functional, organism-based; conditions: Human immunodeficiency virus 1, 3B; summary of the method: as §1
[6] = Cytotoxicity against human MT4 cells by MTT assay; format: cell-based; summary of the method: as §1
[7] = Aqueous solubility of the compound in PBS at pH 7.4; format: physicochemical
[8] = n-octanol-PBS partition coefficient, log D of the compound at pH 7.4; format: physicochemical
[9] = biological target: T1, Human immunodeficiency virus type 1 integrase; assay: Inhibition of 3'-processing activity of HIV1 integrase using 32P-5'-TGTGGAAAATCTCTAGCAGT-3' and 5'-ACTGCTAGAGATTTTCCACA-3' as substrate after 1 hr by ELISA
[10] = biological target: Human immunodeficiency virus type 1 reverse transcriptase (Human immunodeficiency virus 1, UniProt Q72547); assay: Inhibition of HIV1 recombinant reverse transcriptase RNase H activity after 10 mins
Summary of the method: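 In vitro assay of RT-associated RNase H function. IC50 is the concentration giving 50% inhibition of RNase H activity.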

[11] = biological target: T1, Human immunodeficiency virus type 1 integrase; assay: Inhibition of HIV1 integrase binding to LEDGF
[12] = biological target: Human immunodeficiency virus type 1 integrase (Human immunodeficiency virus 1) (UniProt Q7ZJM1); assay: Ratio of IC50 for strand transfer activity of HIV1 integrase to IC50 for HIV1 integrase overall inhibition
Chain of Human immunodeficiency virus type 1 integrase (Human immunodeficiency virus 1) (Q7ZJM1 as listed by the source): as the sequence (Q7ZJM1 whole entry) above

Structure (SMILES) | IC50 [1] | IC50 [3] | fraction unbound [4] | solubility [7] | logD [8] | IC50 [9] | IC50 [10] | IC50 [11] | Ratio IC50 [12] | selectivity ratio [2] | EC50 [5] | CC50 [6]
O=C(NCc1ccc(F)cc1)C1C(=O)N(O)C(=O)c2ccccc21 (stereo not given) | 0.056 µM | 0.099 µM | 0.001 | 190 µM (≈ 62.4 µg/mL) | 0.56 | 0.06 µM | 0.36 µM | > 100 µM |  | 86.3 | 2.34 µM | 202 µM
COc1ccc(CNC(=O)C2C(=O)N(O)C(=O)c3ccccc32)cc1OC (stereo not given) | 0.235 µM | 0.307 µM |  |  |  |  |  |  |  |  | > 125 µM | 125 µM
O=C(Nc1ccccc1)C1C(=O)N(O)C(=O)c2ccccc21 (stereo not given) | 0.31 µM | 0.73 µM |  |  |  |  |  |  |  | 21.3 | 4.95 µM | 106 µM
COc1ccc(NC(=O)C2C(=O)N(O)C(=O)c3ccccc32)cc1Cl (stereo not given) | 0.02 µM | 0.277 µM |  |  |  | 1.58 µM | 16.6 µM |  | 10 | 3.7 | 3.34 µM | 12.3 µM
Cc1nnc(C(=O)NC(C)(C)c2nc(C(=O)NCc3ccc(F)cc3)c(O)c(=O)n2C)o1 |  |  |  |  |  |  |  |  |  |  |  | > 8 µM
COc1ccc(CCNC(=O)C2C(=O)N(O)C(=O)c3ccccc32)cc1OC (stereo not given) | 0.495 µM | 0.126 µM |  |  |  |  | 3.85 µM |  |  | > 1.8 | 70.8 µM | > 125 µM
COc1ccc(CNC(=O)C2C(=O)N(O)C(=O)c3ccccc32)c(OC)c1 (stereo not given) | 0.035 µM | 0.254 µM |  |  |  |  | 0.63 µM |  | 10 | 6.5 | 9.24 µM | 60.4 µM
O=C(Nc1cccc(F)c1)C1C(=O)N(O)C(=O)c2ccccc21 (stereo not given) | 0.01 µM | 0.11 µM |  |  |  |  | 7.31 µM |  | 10 | 25.9 | 2.47 µM | 64 µM
CN1C(=O)c2ccccc2C(C(=O)NCc2ccc(F)cc2)C1=O (stereo not given) | > 250 µM | > 250 µM |  |  |  |  |  |  |  |  | > 250 µM | > 250 µM
O=C(NCc1ccc(O)cc1O)C1C(=O)N(O)C(=O)c2ccccc21 (stereo not given) | 0.035 µM | 0.572 µM |  |  |  | 2.35 µM | 0.52 µM |  | 10 | > 16 | 7.94 µM | > 125 µM

Second part, led by results:

IC50 [1] | IC50 [3] | fraction unbound [4] | solubility [7] | logD [8] | IC50 [9] | IC50 [10] | IC50 [11] | Ratio IC50 [12] | Structure (SMILES) | selectivity ratio [2] | EC50 [5] | CC50 [6]
1.19 µM | 1.03 µM |  |  |  |  |  |  |  | COc1ccc(CNC(=O)C2C(=O)N(O)C(=O)c3ccccc32)cc1 (stereo not given) | 6.7 | 17.6 µM | 118 µM
0.8 µM | 1.12 µM |  |  |  |  |  |  |  | O=C(Nc1ccc(F)cc1)C1C(=O)N(O)C(=O)c2ccccc21 (stereo not given) | 65.4 | 1.75 µM | 114 µM
0.08 µM | 0.03 µM |  |  |  |  |  |  |  | O=C(NCc1ccccc1)C1C(=O)N(O)C(=O)c2ccccc21 (stereo not given) | 41.7 | 3.12 µM | 130 µM
0.205 µM | 0.258 µM |  |  |  |  | 0.9 µM |  |  | O=C(NCc1ccc(O)c(O)c1)C1C(=O)N(O)C(=O)c2ccccc21 (stereo not given) |  | > 11 µM | 11 µM
5.21 µM | 5.6 µM |  |  |  |  |  |  |  | CN(C(=O)C1C(=O)N(O)C(=O)c2ccccc21)c1ccccc1 (stereo not given) |  | > 107 µM | 107 µM
199 µM | 79 µM |  |  |  |  |  |  |  | O=C1NC(=O)C(C(=O)NCc2ccc(F)cc2)c2ccccc21 (stereo not given) |  | > 250 µM | > 250 µM
0.03 µM | 0.2 µM |  |  |  |  |  |  |  | O=C(NCCc1ccc(F)cc1)C1C(=O)N(O)C(=O)c2ccccc21 (stereo not given) | 24 | 5.08 µM | 124 µM
0.076 µM | 0.084 µM |  |  |  |  | 14 µM |  |  | Cc1ccc(CNC(=O)C2C(=O)N(O)C(=O)c3ccccc32)cc1 (stereo not given) | > 22 | 5.7 µM | > 125 µM
0.673 µM | 0.296 µM |  |  |  |  | 0.13 µM |  |  | O=C(NCCc1ccc(O)c(O)c1)C1C(=O)N(O)C(=O)c2ccccc21 (stereo not given) |  | > 63 µM | 63 µM
